Measured values reported in ChEMBL document CHEMBL5376024, “Small molecule WDR5 inhibitors down-regulate lncRNA expression” (RSC Med Chem, 2024).
Calls of active or inactive are those of the source. No cut-off for these calls is given here.

Assays:
Format in all cases: cell-based
U2OS [1] = test: Inhibition of HOXC13-AS-WDR5 complex formation in human U2OS cells at 10 uM by in vitro RNA immunoprecipitation assay
In short: (§1)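 RIP assay on purified FLAG-WDR5 loaded at 0.2 mg/mL onto anti-FLAG magnetic beads (Buffer C with 0.1% IGEPAL, 0.1% BSA, 10 µg/mL yeast tRNA; 4 °C, 3 h). The beads were then given 1 µg of U-2 OS total RNA (TRIzol) with or without inhibitor, in 0.1% DMSO in RIP buffer (Tris pH 7.5, KCl, EDTA, RNasin), for 1 h at rt. RNA was read by RT-qPCR as percentage enrichment against a 50% input.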

MDA-MB-231 [2] = test: Inhibition of IncRNA-WDR5 complex in human MDA-MB-231 cells assessed as downregulation of HOTTIP expression measured at 10 uM after 1 day by RT-qPCR analysis
In short: (§2)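 MDA-MB-231 cells (DMEM, 10% FBS, 37 °C, 5% CO2) were seeded in 12-well plates at 1×10^5 cells/well for 1-day runs or 5×10^4 cells/well for 3-day runs. After one day the medium was replaced with medium holding compound (1, 5 or 10 µM) or 0.1% DMSO blank. Total RNA was extracted with TRIzol and analysed by RT-qPCR. Fold change was calculated by 2^-ΔΔCt against GAPDH and the blank. Values are means of individual bioreplicates ± SD.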

U2OS [3] = test: Inhibition of HOTTIP-WDR5 complex formation in human U2OS cells at 10 uM by in vitro RNA immunoprecipitation assay; in short: as §1
MDA-MB-231 [4] = test: Inhibition of IncRNA-WDR5 complex in human MDA-MB-231 cells assessed as downregulation of FOXD3-AS1 expression measured at 10 uM after 1 to 3 days by RT-qPCR analysis; settings: time 1-3 day; in short: as §2
MDA-MB-231 [5] = test: Inhibition of IncRNA-WDR5 complex in human MDA-MB-231 cells assessed as downregulation of HOTTIP expression measured at 10 uM after 3 days by RT-qPCR analysis; settings: time 3.0 day; in short: as §2

CN1CCN(c2ccc(-c3cccc(CN4CCOCC4)c3)cc2NC(=O)c2c[nH]c(=O)cc2C(F)(F)F)CC1
inhibition (U2OS [1]): inactive | inhibition (MDA-MB-231 [2]): Active | inhibition (U2OS [3]): inactive

CNC(=O)c1cc(C2(C#N)CCC2)cc(NS(=O)(=O)c2cc(Br)cc(Cl)c2O)c1O
inhibition (MDA-MB-231 [4]): inactive | inhibition (U2OS [1]): Active | inhibition (MDA-MB-231 [2]): inactive | inhibition (MDA-MB-231 [5]): Active | inhibition (U2OS [3]): Active
